High-throughput results (PubChem BioAssay)
Sampled rows, rich in hits. Any-hit rate of the full collection: about 2.5%.
Pemphigus Ab inh: blocks pemphigus antibody binding to human desmoglein-3. AID 588358. P32926. actives 0.48% (n = 310,000). binding (percent of control), % at 10 µM. DSG3-coupled beads, scFv-anti-DSG3-GFP binding, flow cytometry; active compounds read low;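 active = binding more than 3 SD below its plate's average and above zero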;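 also: hits lower antibody fragment binding to DSG3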
NS3 helicase inh: HCV NS3 helicase inhibition | NS3 helicase DNA unwinding, Cy5 molecular beacon fluorescence | inhibition, % at 10.9 µM | actives 0.56% (n = 290,000);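 active = inhibition above the mean of all tested compounds plus 3 SD, set per campaign, cut at about 35% in these data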;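 also: 0% = DMSO wells and 100% = thioflavine S control wells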
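Material: hepatitis C virus NS3 helicase domain fragment enzyme; measured by: Cy5 fluorescence, 0 and 60 min reads; control set: DMSO and thioflavine S; incubation: 60 min unwinding reaction at 25 °C after ATP addition; read-out basis: % inhibition from 60/0 min fluorescence ratio, DMSO 0%, thioflavine S 100%; repeats: singlicate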
SUMO1 PPI mod: modulators of human SUMO1-mediated protein-protein interactions; P63165; actives 0.33% (n = 360,000); AID 602429; inhibition, % at 20 µM; SUMO1 binding to a labelled peptide, TR-FRET, 1 h; in the data active = inhibition above about 37%
MBD2 DNA inh: MBD2-methylated oligo binding inhibition | actives 0.31% (n = 370,000) | Q9UBB5 | inhibition, % at 4.4 µM | AID 686964 | TR-FRET, MBD2 binding to methylated oligonucleotide; in the data active = inhibition above about 13%
DNMT1 inh: inhibitors of human DNMT1 | actives 0.83% (n = 360,000) | P26358 | AID 588458 | inhibition (reported as % activation of signal), % at 10 µM | DNMT1 molecular beacon, Hinp1I cleavage, fluorescence; in the data active = inhibition above about 50%
UHRF1 binding: UHRF1 methyl-DNA binding inhibition | inhibition, % at 4.4 µM | actives 0.75% (n = 370,000) | UHRF1 binding to methylated oligo, TR-FRET | AID 687016; in the data active = inhibition above about 21%;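 also: UHRF1 SRA domain binding a hemimethylated CpG hairpin DNA probe; 0% = median of test compound wells and 100% = reference inhibitor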
Target sequence (Q96T88 whole entry, looked up, the tested form may be a part): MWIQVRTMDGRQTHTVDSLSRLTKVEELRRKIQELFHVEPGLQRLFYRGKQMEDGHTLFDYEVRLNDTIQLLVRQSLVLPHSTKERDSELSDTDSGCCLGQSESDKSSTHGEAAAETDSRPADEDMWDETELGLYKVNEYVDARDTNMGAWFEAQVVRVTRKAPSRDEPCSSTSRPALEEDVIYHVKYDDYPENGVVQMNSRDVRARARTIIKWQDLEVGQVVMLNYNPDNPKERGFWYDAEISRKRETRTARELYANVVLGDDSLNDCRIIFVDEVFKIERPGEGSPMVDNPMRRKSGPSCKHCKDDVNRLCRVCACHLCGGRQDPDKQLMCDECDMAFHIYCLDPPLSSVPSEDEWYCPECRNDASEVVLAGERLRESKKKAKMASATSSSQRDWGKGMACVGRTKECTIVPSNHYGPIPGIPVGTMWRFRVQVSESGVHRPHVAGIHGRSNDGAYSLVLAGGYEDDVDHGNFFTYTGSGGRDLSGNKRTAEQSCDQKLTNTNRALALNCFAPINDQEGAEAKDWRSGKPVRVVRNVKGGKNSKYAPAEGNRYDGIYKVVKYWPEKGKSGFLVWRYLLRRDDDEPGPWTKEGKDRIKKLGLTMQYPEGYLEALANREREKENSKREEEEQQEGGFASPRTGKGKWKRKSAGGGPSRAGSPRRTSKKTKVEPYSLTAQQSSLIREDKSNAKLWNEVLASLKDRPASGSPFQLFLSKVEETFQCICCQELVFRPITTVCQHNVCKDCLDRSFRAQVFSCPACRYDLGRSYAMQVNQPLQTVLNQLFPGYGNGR
Numbers without * were called inactive; · = no result given.

SMILES | Pemphigus Ab inh | NS3 helicase inh | SUMO1 PPI mod | MBD2 DNA inh | DNMT1 inh | UHRF1 binding
COc1cc(CN2CCC(n3nccc3NC(=O)CCCc3ccccc3)CC2)ccc1F | 98 | -46 | 1 | 0 | -2 | -1
On1c(-c2ccccc2)nc2ncccc21 | 73* | 4 | 7 | 0 | 0 | 0
CCNC(=O)C1(C)CCN(C(=O)c2ccc(OC)cc2)C1 (stereo not given) | · | · | 2 | -2 | 4 | 1
COc1ccc(C2CC(=O)C=C3c4ccc(OC)cc4CCC32)cc1 (stereo not given) | 84* | · | -24 | 0 | -6 | 1
Cc1cc(C)n2nc(CC(=O)NCc3ccc(F)cc3)nc2n1 | 100 | 5 | -3 | 2 | 4 | 99*
COc1ccccc1/C=C1\SC(=S)N(CCC(=O)Nc2ccc(C(=O)O)c(O)c2)C1=O | 90 | 3 | 4 | 2 | -18 | -1
CN(C(=O)CCOc1ccccc1)c1c(N)n(Cc2ccccc2)c(=O)[nH]c1=O | 63* | · | -1 | -3 | -3 | 3
CC1CN(C(=O)c2cc3c(=O)n4ccccc4nc3n2C)CC(C)O1 (stereo not given) | 105 | -2 | 9 | 0 | 1 | 27*
Cc1cccc(C)c1NC(=O)C1(C)CCC(=O)N1c1cc(C(C)(C)C)nn1C (stereo not given) | · | · | 0 | 11 | 6 | 22*
Cc1cc(C(=O)CN2C(=O)C(=O)N(C3CCCC3)C2=O)c(C)n1-c1ccc(F)cc1 | 117 | 1 | 1 | -5 | -3 | 0
CCOc1ccc(NC(=S)C(C#N)=C2N(C)c3ccccc3N2C)cc1 | 96 | 5 | -1 | 1 | -3 | 22*
CN1CN=C(NS(=O)(=O)c2ccc([N+](=O)[O-])cc2)NC1 | 102 | 7 | -25 | -4 | -1 | -2
COC(=O)CC1(C(=O)OC)Oc2ccc(Br)cc2C(=O)N1c1ccc(Br)cc1Cl (stereo not given) | 109 | -7 | -2 | -3 | 5 | -2
NC(=N\N=Cc1ccccc1)/C(N)=N/N=Cc1ccccc1 | · | · | -2 | 3 | 5 | 0
Cc1cc(C)n2c(Nc3ccc4c(c3)OCCO4)c(-c3ccco3)nc2n1 | · | 60* | · | · | · | ·
CCCc1cc(=O)n2[nH]c(C)cc2n1 | 83* | 6 | 2 | 2 | 2 | 2
CCOC(=O)c1ccc(NC(=S)N2CCN(S(C)(=O)=O)CC2)cc1 | 57* | 10 | -3 | -8 | 7 | -2
Cc1ccc(NC(=O)CSCc2ccc(F)cc2)cc1 | 88 | 1 | 3 | 0 | -1 | -1
Cc1ccc(NC(=O)/C(=C\c2cccnc2)NC(=O)c2ccccc2)cc1 | 111 | -10 | -10 | 7 | 0 | 21*
Cc1cc(S(=O)(=O)N2CCCC(N(C)CCc3ccccn3)C2)c(C)cc1Cl (stereo not given) | 106 | -19 | -4 | 9 | -3 | 23*
C[C@@H]1CN([C@H](C)CO)S(=O)(=O)c2ccc(Br)cc2O[C@H]1CN(C)C(=O)C1CC1 | 113 | · | 0 | 6 | -28 | 21*
O=C(CSc1nnc(SCc2cccc3ccccc23)s1)N/N=C/c1c[nH]c2ccccc12 | 103 | -1 | 2 | -4 | -21 | -1
O=C(N/N=C1/CCSC1)c1cccc([N+](=O)[O-])c1 | 99 | 1 | -14 | -2 | -7 | 1
O=C(CCc1nc2ccccc2c(=O)[nH]1)Nc1ccc(N2CCCCC2)cc1 | 106 | -6 | 1 | -1 | -1 | -4
COc1cccc(N/C=C(\C#N)c2ccc(OCCCF)cc2)c1 | 73* | 2 | -1 | -2 | 0 | 0
SMILES | Pemphigus Ab inh | NS3 helicase inh | SUMO1 PPI mod | MBD2 DNA inh | DNMT1 inh | UHRF1 binding
CC1CCN(CCCNC(=O)CN2CCN(Cc3ccc(Cl)cc3)C2=O)CC1 | 115 | 4 | -7 | -2 | -6 | 0
N#Cc1ccccc1OCc1cn(CC(=O)c2ccc(O)cc2)nn1 | 99 | · | 0 | 13 | 48 | 22*
O=C(CCCN1C(=O)/C(=C/c2ccccc2Cl)SC1=S)NNC(=O)c1cccnc1 | 102 | 13 | -31 | 4 | -1 | -3
COc1ccc(OC)c(COC(=O)c2cccc(S(=O)(=O)N3CCCCC3)c2)c1 | 98 | · | 1 | 6 | 1 | 21*
CCOc1cccc(C(=O)Nc2ccc(N3CCN(S(C)(=O)=O)CC3)cc2)c1 | -22* | 1 | 0 | -2 | 14 | 0
C[C@@H]1CN([C@@H](C)CO)S(=O)(=O)c2ccc(Br)cc2O[C@H]1CN(C)C(=O)c1ccncc1 | · | · | -1 | 0 | 4 | 1
COc1ccc(C(=O)c2sc(Nc3ccccc3)nc2C)cc1 | 99 | -12 | -32 | -7 | -6 | 0
O=C(COC(=O)CN1C(=O)NC2(CCCC2)C1=O)Nc1ccccc1C(F)(F)F | 101 | · | 1 | 0 | 1 | -2
Cc1c(NS(=O)(=O)c2ccc(F)cc2)c(=O)n(-c2ccccc2)n1C | 104 | 19 | 4 | -2 | -2 | 25*
CC(C)c1ccc(C(CC(=O)O)NC(=O)c2cccs2)cc1 (stereo not given) | 98 | 11 | -4 | 1 | 1 | 0
CC(C)(C)c1ccc(C(=O)NC(=S)Nc2ccc(N3CCOCC3)cc2)cc1 | · | -7 | -1 | 4 | 5 | -4
CC1=NN(c2ccc(C(=O)O)c(N)c2)C(=O)C1 | 101 | 30 | 5 | 1 | 44 | 28*
CCCCc1nnc(NC(=O)CCSc2ccccc2)s1 | 105 | -4 | 2 | -2 | 3 | 1
COc1ccccc1-c1nnc(SCC(=O)Nc2c(Cl)cccc2Cl)o1 | 96 | 0 | -1 | -4 | 2 | 1
COC(=O)c1ccc(C(=O)N2CCCC(Nc3ccc(C(C)C)cc3)C2)nc1 (stereo not given) | · | 11 | -1 | -4 | 4 | -1
CC1OC(Oc2c(-c3cc(O)c(O)c(O)c3)oc3cc(O)cc(O)c3c2=O)C(O)C(O)C1O (stereo not given) | 91 | 3 | -1 | 3 | 19 | 2
COC(=O)c1ccc2nc(-c3ccc(C)cc3)c(Cc3ccsc3)n2c1 | · | · | 7 | -2 | -2 | 20
CCc1nnc(NC(=O)CSc2nnc3c(n2)[nH]c2ccccc23)s1 | 32* | -3 | -2 | 1 | 2 | -3
O=C(Nc1ccccc1)c1ccc[n+](Cc2ccc([N+](=O)[O-])cc2)c1 | 84 | -28 | -21 | -1 | 2 | 69*
O=C(NCC1CCCCC1)c1ccc2nc([C@@H]3O[C@H](CO)[C@H](O)[C@H](O)[C@H]3O)[nH]c2c1 | · | · | 1 | 4 | -2 | -2
O=C(Nc1ccc(NC(=O)c2ccc(Cl)cc2Cl)cc1)c1ccc2c(c1)OCO2 | 111 | -2 | 0 | -5 | 21 | 0
O=C(Nc1nnc(S(=O)(=O)N2CCCCCC2)s1)c1ccccc1 | 96 | -8 | 12 | -3 | 1 | -3
